Source: PubChem BioAssay
Only some compounds are listed: those with a hit (about 4.1% of all), similar ones and a draw of the others.
MC4R ag barr: human MC4R agonism via beta-arrestin; U2OS MC4R beta-arrestin complementation, luminescence; percent of melanotan II response, DMSO zero; 360,000 tested, 0.98% active; AID 540308; activation, % at 8.9 µM;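 active = activation above a per-plate cutoff, the mean activation of sample wells on that plate plus 3 SD, cut at about 8% in these data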
Target sequence (P32245 whole entry, looked up): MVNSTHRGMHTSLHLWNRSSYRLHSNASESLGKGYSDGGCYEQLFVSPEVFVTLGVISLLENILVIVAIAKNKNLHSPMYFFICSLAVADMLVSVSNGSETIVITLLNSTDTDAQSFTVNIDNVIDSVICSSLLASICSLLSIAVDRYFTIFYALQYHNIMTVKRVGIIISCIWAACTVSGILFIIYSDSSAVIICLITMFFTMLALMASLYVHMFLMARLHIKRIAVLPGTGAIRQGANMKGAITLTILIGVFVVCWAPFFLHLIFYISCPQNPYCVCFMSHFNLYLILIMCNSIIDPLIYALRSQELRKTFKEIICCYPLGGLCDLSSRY
MPTP block: inhibitors of mitochondrial permeability transition pore; 360,000 tested, 1.4% active; inhibition, % at 10 µM; isolated mouse mitochondria, Ca2+ swelling absorbance, 30 min;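 active = inhibition of 50% or more, scaled per plate between neutral and stimulator controls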;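 also: 0% = DMSO wells given calcium and 100% = 1 mM EGTA wells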
MC4R antag cAMP: antagonists of human melanocortin 4 receptor (MC4R); inhibition, % at 6.5 µM; AID 540295; 360,000 tested, 0.48% active; MC4R-expressing cells, MTII-stimulated cAMP, LANCE TR-FRET;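 active = inhibition above its plate's cutoff, the mean of tested wells on that plate plus 3 SD, cut at about 29% in these data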;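 also: 0% = Melanotan II alone and 100% = Melanotan II plus saturating MCL0020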
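material = U2OS cells stably expressing human melanocortin 4 receptor (MC4R) | also added = Melanotan II challenge | dosing = single nominal compound dose of 6.5 µM | detection = TR-FRET with Eu-cAMP and labeled anti-cAMP, 671 nm | replication = singlicate | timing = compound 30 min, challenge 1 h, detection 1 h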
SMARCA2 activ: increases SMARCA2 function in MMTV reporter cells | MG213 cells, MMTV-luciferase reporter, dexamethasone, overnight | activation, % at 9.1 µM | 370,000 tested, 1% active; in the data active = activation above about 7.8%;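 also: 0% = vehicle wells and 100% = reference activator wells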
ATG4B inhibitor: inhibitors of human ATG4B cysteine protease; Q9Y4P1; inhibition, % at 8.33 µM; ATG4B cleavage of LC3-PLA2, NBD-HPC fluorescence, 1 h; 340,000 tested, 0.51% active; in the data active = inhibition above about 40%
MC4R barr ag: human MC4R beta-arrestin agonism confirmation. shares compounds with MC4R ag barr. U2OS MC4R beta-arrestin recruitment, luminescence; scaled DMSO 0%, Melanotan II 100%. activation, % at 8.9 µM. 2,400 tested, 31% active;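 active = mean activation across replicates above the hit cutoff set in the earlier primary screen, cut at about 8% in these data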
MOR DOR agonist: activates mu-delta opioid heterodimer, MC4R agonist counter-screen; shares compounds with MC4R ag barr; 2,400 tested, 5.8% active; U2OS PathHunter beta-arrestin, beta-gal luminescence; percent of deltorphin B response, DMSO zero; activation, % at 9.2 µM;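 active = mean activation across replicates exceeds the hit threshold derived in the earlier primary screen, cut at about 18% in these data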;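 also: 100% = deltorphin B at 0.9 µM final and 0% = DMSO alone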
An asterisk follows results filed as active; x = no result given.

SMILES	MC4R ag barr	MPTP block	MC4R antag cAMP	SMARCA2 activ	ATG4B inhibitor	MC4R barr ag	MOR DOR agonist
Oc1ccc(/C=N/N2CCN(C3c4ccccc4-c4ccccc43)CC2)cc1O	28*	8	18	-2	-16	13*	13
Cc1ccc(-c2cc(C(=O)N(C)Cc3cnn(C)c3C)c3cc(Br)ccc3n2)cc1	9.7*	0	13	-1	-4	2	3
COc1ccc(-c2cn(Cc3ccc(C(N)=O)cc3)c(-c3ccc(Cl)nc3)n2)cc1	-1	-3	1	2	3	x	x
O=S1(=O)N[C@@H](Cc2ccccc2)COc2cccc(NCCCN3CCOCC3)c21	x	x	x	-4	x	x	x
CCOC(=O)C1=CCC(c2ccc([N+](=O)[O-])cc2)N(S(=O)(=O)c2ccc(C)cc2)C1 (centres undefined)	x	x	x	-1	x	x	x
COc1ccc(/C=C/C(=O)Nc2ccccc2)cc1OC	2	6	5	2	-1	x	x
Nc1nc2ccc(Cl)cc2cc1C(=O)NCCc1ccc(Cl)cc1Cl	x	14	x	-1	x	x	x
Cc1cc(CSc2ccccc2)ccc1NC(=O)c1ccc(Br)cc1	9.9*	9	-4	1	4	12*	7
Cc1ccc2c(c1)N(CCCC(=O)NCc1c(F)cccc1F)C(=O)CO2	x	x	x	-5	x	x	x
CCCC(=O)OC12CCCN(C1)/C(=C/c1ccc(C#N)cc1)C2 (centres undefined)	x	x	x	-4	x	x	x
COC(=O)C[C@H]1CC[C@H]2[C@H](COc3ccc(NS(=O)(=O)c4cccc(OC)c4)cc3C(=O)N2C)O1	x	x	x	-2	x	x	x
COc1ccc(Nc2nc(-c3ccncc3)nc3ccccc23)cc1	19*	0	19	-2	2	2	9
CCCCC(=O)OCC(=O)N1N=C(c2c[nH]c3ccccc23)C(O)C1c1ccc(OC)cc1 (centres undefined)	15*	4	12	-4	-5	8.3*	5
O=C(N/C=N/OCc1ccc(Cl)cc1Cl)NOCc1c(Cl)cccc1Cl	12*	-10	-11	0	-8	8	3
C=CCOC(=O)N[C@@H](c1coc2ccccc2c1=O)[C@@H](C)/C=C/CC(=O)OC	x	x	x	1	x	x	x
CC(=O)c1c(C)[nH]c(C(=O)OCC(=O)Nc2ccc([N+](=O)[O-])cc2Cl)c1C	28*	3	8	0	-9	2	16
COc1ccc(OC)c(NC(=O)CSc2ncccn2)c1	0	0	8	2	0	x	x
CCOC(=O)C1CSCCS(=O)(=O)N1Cc1ccc(F)cc1 (centres undefined)	x	x	x	3	x	x	x
CCc1ccc(-c2nc(NC(=O)c3ccc(OCC(=O)Nc4ccc(F)cc4)c(OC)c3)sc2C)cc1	11*	-2	13	-3	-6	10*	5
CC(C)(C)S(=O)(=O)N1Cc2cc(CO)ccc2[C@@H]1CCO	x	x	x	-5	x	x	x
CCc1ccc(Nc2nnc(SCC(=O)NC(=O)c3cccn3C)s2)cc1	20*	8	-7	-2	3	4	12
COc1cc(OC)c(NC(=O)c2c(-c3ccccc3)noc2C)cc1Cl	25*	1	8	1	3	6	6
COc1ccc2nc(Cl)c(/C=N/Nc3ccccn3)cc2c1	39*	2	2	2	-6	1	5
CCOC(=O)C1=C(C(=O)OCC)C2N(Cc3ccc(C#N)cc3)c3ccccc3[C@@]23C[C@@H](C(=O)OC)N(S(=O)(=O)c2cccs2)C3=N1 (some centres undefined)	x	x	x	-3	x	x	x
Cn1c(SCC(=O)Nc2ccc3c(c2)oc2ccccc23)nnc1-c1ccccc1	10*	0	17	-2	1	5	4
SMILES	MC4R ag barr	MPTP block	MC4R antag cAMP	SMARCA2 activ	ATG4B inhibitor	MC4R barr ag	MOR DOR agonist
CCNC(=O)C(=O)N/N=C/c1cc([N+](=O)[O-])ccc1O	-2	-22	6	1	-11	x	x
Cc1cc(NC(=O)CSc2nc3c(sc4ccccc43)c(=O)n2CCc2ccccc2)n[nH]1	2	0	3	-5	-3	x	x
Cc1cc(C(O)c2ncc(-c3ccc(Oc4ccccc4)cc3)[nH]2)ccc1F (centres undefined)	12*	8	2	-3	x	4	6
N#Cc1nc(-c2ccc(OCc3ccc(Cl)cc3)cc2)oc1NCc1cccnc1	15*	3	-1	2	-2	8	2
Cc1ccc(OCC(=O)NC2=NCCS2)cc1	0	3	8	3	4	x	x
CC1CCC(C(C)C)C(OC(=O)Cn2c(-c3ccc(F)cc3)[n+](C)c3ccccc32)C1 (centres undefined)	17*	14	0	-5	11	16*	5
Cc1cc2oc(C(=O)Nc3ccc(S(=O)(=O)Nc4nccs4)cc3)cc(=O)c2cc1Cl	9.7*	5	6	-6	11	-2	2
COc1ccc(CNC(=S)Nc2ccc3nc(N4CCOCC4)cc(C)c3c2)cc1	41*	3	14	1	-19	11*	8
Cc1ccc(N2C(=O)/C(=C/c3cccnc3)SC2=S)cc1	15*	-1	3	-2	0	8	4
Cc1cc(NS(=O)(=O)c2ccc(NC(=O)Cc3ccccc3)cc2)no1	x	x	x	-3	x	x	x
O=C(N[C@H](C(=O)N1CCC[C@H]1C(=O)NCCc1ccccc1Cl)c1ccccc1)C1CCCC1	x	x	x	-3	x	x	x
O=C(Cc1nnc(NC(=O)c2ccccc2)s1)N/N=C/c1ccc(O)cc1	1	-1	9	-1	2	x	x
CC1CCCC(NCC(O)COC(c2ccc(F)cc2)c2ccc(F)cc2)C1C (centres undefined)	18*	17	9	1	5	16*	24*
COC(=O)[C@@]12CCCCC3=C1N(CCC3)C(=O)[C@H]2CC(=O)NCc1ccc(OC)c(OC)c1	x	x	x	3	x	x	x
COC(=O)[C@H](CC(C)C)N1Cc2nnn(Cc3ccccc3)c2-c2ccccc2S1(=O)=O	x	x	x	-4	x	x	x
Cc1ccc(CNC(=O)Cn2c(=O)c3sccc3n(Cc3ccc([N+](=O)[O-])cc3)c2=O)cc1	14*	-3	15	-2	4	-3	3
COC(=O)C1=C(C)N(Cc2ccccc2C(F)(F)F)C(=NCc2ccccc2C(F)(F)F)NC1c1ccc(Cl)cc1 (centres undefined)	x	x	x	1	x	x	x
Cc1nc2ccc(NC(=O)c3ccc(S(=O)(=O)N(C)C)cc3)cc2s1	-2	0	0	1	-3	x	x
CCC(=O)NC(Nc1sc2c(c1C(=O)OC)CCCC2)(C(F)(F)F)C(F)(F)F	15*	2	9	-2	-3	-1	5
CN(c1ccc(NC(=O)Cc2cn(C)c3ccccc23)cc1)c1ccccn1	x	x	x	-1	x	x	x
Cc1cc(NC(=O)CSc2nc3c(c(=O)n(C)c(=O)n3C)n2C(C)C)no1	16*	0	-26	1	4	0	2
COC(=O)CCCN1C(=O)NC(c2ccc(-c3ccccc3)cc2)C(C(=O)OCc2ccccc2)=C1C (centres undefined)	12*	0	6	-5	4	12*	3
